Results as given in ChEMBL document CHEMBL2057126, “Discovery of new inhibitors of Cdc25B dual specificity phosphatases by structure-based virtual screening” (J Med Chem, 2012).
Active and inactive are the calls of the source. The rule behind the calls is not given here.

Key:
[1] = biological target: T1, M-phase inducer phosphatase 2 (Homo sapiens) (UniProt P30305); test: Inhibition of recombinant phosphatase activity of Cdc25B catalytic domain expressed in Escherichia coli BL21(DE3) using OMFP as substrate at 100 uM after 15 mins by fluorimetric assay
T1 sequence (whole entry): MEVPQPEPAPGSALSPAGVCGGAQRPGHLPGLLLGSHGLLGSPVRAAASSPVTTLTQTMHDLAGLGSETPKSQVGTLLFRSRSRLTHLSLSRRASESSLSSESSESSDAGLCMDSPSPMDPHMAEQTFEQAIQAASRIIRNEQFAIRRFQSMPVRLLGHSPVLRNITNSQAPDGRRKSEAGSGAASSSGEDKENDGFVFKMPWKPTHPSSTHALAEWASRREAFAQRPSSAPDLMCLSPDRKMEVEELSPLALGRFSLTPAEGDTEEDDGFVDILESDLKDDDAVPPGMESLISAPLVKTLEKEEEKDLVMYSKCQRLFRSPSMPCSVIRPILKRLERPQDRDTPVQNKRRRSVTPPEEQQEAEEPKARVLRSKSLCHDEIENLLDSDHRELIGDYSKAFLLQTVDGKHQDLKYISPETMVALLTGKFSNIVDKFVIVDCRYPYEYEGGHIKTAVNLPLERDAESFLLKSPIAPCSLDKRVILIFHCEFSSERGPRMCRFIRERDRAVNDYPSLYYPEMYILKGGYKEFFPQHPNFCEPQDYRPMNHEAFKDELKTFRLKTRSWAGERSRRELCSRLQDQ

[2] = biological target: T2, M-phase inducer phosphatase 2 (Homo sapiens, UniProt P30305); test: Competitive inhibition of recombinant phosphatase activity of Cdc25B catalytic domain expressed in Escherichia coli BL21(DE3) using OMFP as substrate by Lineweaver-Burk plot analysis
T2 sequence (P30305 whole entry): T1 sequence (whole entry)

[3] = biological target: T2, M-phase inducer phosphatase 2; test: (§1) Inhibition of recombinant phosphatase activity of Cdc25B catalytic domain expressed in Escherichia coli BL21(DE3) using OMFP as substrate by spectrofluorimetric analysis
[4] = biological target: T1, M-phase inducer phosphatase 2 (Homo sapiens); test: as §1
[5] = biological target: T3, M-phase inducer phosphatase 1 (Homo sapiens, UniProt P30304); test: Inhibition of recombinant phosphatase activity of Cdc25A catalytic domain expressed in Escherichia coli BL21(DE3) using OMFP as substrate by Lineweaver-Burk plot analysis
T3 sequence (P30304 whole entry): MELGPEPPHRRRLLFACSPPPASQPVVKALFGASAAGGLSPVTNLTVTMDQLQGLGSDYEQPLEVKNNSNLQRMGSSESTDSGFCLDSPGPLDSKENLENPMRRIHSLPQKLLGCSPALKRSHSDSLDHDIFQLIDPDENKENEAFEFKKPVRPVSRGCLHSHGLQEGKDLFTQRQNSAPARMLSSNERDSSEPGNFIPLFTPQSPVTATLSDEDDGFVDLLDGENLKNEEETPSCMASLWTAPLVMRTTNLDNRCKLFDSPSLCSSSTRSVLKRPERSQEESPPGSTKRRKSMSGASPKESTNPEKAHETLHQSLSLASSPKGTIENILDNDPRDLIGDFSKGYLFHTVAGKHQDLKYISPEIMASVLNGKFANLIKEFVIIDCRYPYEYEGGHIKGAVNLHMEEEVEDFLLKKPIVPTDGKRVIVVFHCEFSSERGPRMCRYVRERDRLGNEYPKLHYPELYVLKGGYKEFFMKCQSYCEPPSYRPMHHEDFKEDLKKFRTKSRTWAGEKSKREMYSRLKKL
Outline: (§2)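 Purified recombinant Cdc25A catalytic domain; phosphatase activity measured as OMFP hydrolysis versus inhibitor concentration to derive IC50, with Ki calculated from kinetic measurements. Results are averages ± SD of three determinations.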

MCF7 [6] = test: Growth inhibition against human MCF7 cells expressing Cdc25A-C assessed as cell viability at 200 uM after 72 hrs by MTS assay; type: functional, cell-based
Outline: (§3)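 MCF-7 breast, PC-3 prostate and K562 leukaemia cells treated 72 h with inhibitor or DMSO vehicle control, then cell viability measured. Values are mean ± SD of three experiments; significance by Student's t test, p ≤ 0.05.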

K562 = test: Growth inhibition against human K562 cells expressing Cdc25A-C assessed as cell viability at 200 uM after 72 hrs by MTS assay; type: functional, cell-based; outline: as §3
[7] = biological target: T1, M-phase inducer phosphatase 2 (Homo sapiens); details: K562, 200 uM
PC-3 = test: Growth inhibition against human PC3 cells expressing Cdc25A-C assessed as cell viability at 200 uM after 72 hrs by MTS assay; type: functional, cell-based; outline: as §3
MCF7 [8] = test: Cell cycle arrest in human MCF7 cells assessed as accumulation at S phase at 200 uM after 48 hrs by propidium iodide staining-based flow cytometry (reference value: 14.5 +/- 0.01%); type: functional
MCF7 [9] = test: Cell cycle arrest in human MCF7 cells assessed as accumulation at G2/M phase at 200 uM after 48 hrs by propidium iodide staining-based flow cytometry (reference value: 21 +/- 0.04%); type: functional
MCF7 [10] = test: Cell cycle arrest in human MCF7 cells assessed as accumulation at S phase at 200 uM after 24 hrs by propidium iodide staining-based flow cytometry (reference value: 9.35%); type: functional
MCF7 [11] = test: Cell cycle arrest in human MCF7 cells assessed as accumulation at G2/M phase at 200 uM after 24 hrs by propidium iodide staining-based flow cytometry (reference value: 9.4 +/- 0.04%); type: functional
[12] = biological target: T4, M-phase inducer phosphatase 3 (Homo sapiens) (UniProt P30307); test: Inhibition of recombinant phosphatase activity of Cdc25C catalytic domain expressed in Escherichia coli BL21(DE3) using OMFP as substrate at 100 uM after 15 mins by fluorimetric assay
T4 sequence (whole entry): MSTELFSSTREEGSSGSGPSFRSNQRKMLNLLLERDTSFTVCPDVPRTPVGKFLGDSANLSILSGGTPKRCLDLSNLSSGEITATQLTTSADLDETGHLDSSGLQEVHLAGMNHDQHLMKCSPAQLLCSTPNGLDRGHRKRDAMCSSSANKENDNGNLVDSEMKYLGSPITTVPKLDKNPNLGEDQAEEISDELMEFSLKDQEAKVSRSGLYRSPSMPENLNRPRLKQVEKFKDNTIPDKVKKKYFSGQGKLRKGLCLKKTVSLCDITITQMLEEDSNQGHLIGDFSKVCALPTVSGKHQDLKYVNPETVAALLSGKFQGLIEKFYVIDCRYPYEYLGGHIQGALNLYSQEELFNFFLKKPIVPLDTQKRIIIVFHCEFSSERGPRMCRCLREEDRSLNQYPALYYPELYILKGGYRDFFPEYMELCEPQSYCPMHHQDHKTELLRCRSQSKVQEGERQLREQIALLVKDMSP

[13] = biological target: T5, M-phase inducer phosphatase 1 (Homo sapiens) (UniProt P30304); test: Inhibition of recombinant phosphatase activity of Cdc25A catalytic domain expressed in Escherichia coli BL21(DE3) using OMFP as substrate at 100 uM after 15 mins by fluorimetric assay
T5 sequence (whole entry): T3 sequence (P30304 whole entry)

MCF7 [14] = test: Cell cycle arrest in human MCF7 cells assessed as accumulation at G1 phase at 200 uM after 24 hrs by propidium iodide staining-based flow cytometry (reference value: 81.3 +/- 0.01%); type: functional
MCF7 [15] = test: Cell cycle arrest in human MCF7 cells assessed as accumulation at G1 phase at 200 uM after 48 hrs by propidium iodide staining-based flow cytometry (reference value: 64.5 +/- 0.02%); type: functional
[16] = biological target: T3, M-phase inducer phosphatase 1; test: Inhibition of recombinant phosphatase activity of Cdc25A catalytic domain expressed in Escherichia coli BL21(DE3) using OMFP as substrate by spectrofluorimetric analysis; outline: as §2
[17] = Inhibition of Cdc25; parameters: species or system Homo sapiens

inhibition [1] [%] | Ki [2] [µM] | IC50 [3] [µM] | inhibition [4] | Ki [5] [µM] | inhibition [7] | inhibition [12] [%] | inhibition [13] [%] | IC50 [16] [µM] | IC50 [17] [µM] | Structure (SMILES) | growth inhibition (GI) (MCF7 [6]) | growth inhibition (GI) (K562) | growth inhibition (GI) (PC-3) | Activity (MCF7 [8]) [%] | Activity (MCF7 [9]) [%] | Activity (MCF7 [10]) [%] | Activity (MCF7 [11]) [%] | Activity (MCF7 [14]) [%] | Activity (MCF7 [15]) [%]
80 | 5.3 | 17.5 | Dose-dependent effect | 2.3 | Active | 63 | 80 | 6 |  | O=C(O)c1ccc(C(=O)c2ccccc2C(=O)O)cc1C(=O)O | Active | Active | Active | 1.6 | 1.4 | 14.1 | 26.6 | 59.1 | 97
 |  |  |  |  |  |  |  |  | 0.02 | Cc1nc2c(s1)C(=O)C=C(NCCCN(C)CCCNC1=CC(=O)c3nc(-c4cc(F)ccc4F)oc3C1=O)C2=O |  |  |  |  |  |  |  |  | 
